Source: ChEMBL document CHEMBL5046273, “Development of a Novel, Small-Molecule Brain-Penetrant Histone Deacetylase Inhibitor That Enhances Spatial Memory Formation in Mice” (J Med Chem, 2022)

Assays:
Histone deacetylase 2 [1] = target: T1, Histone deacetylase 2 (Homo sapiens, UniProt Q92769); assay: Inhibition of recombinant human full-length HDAC2 preincubated for 20 mins with DTT followed by enzyme addition and measured after 10 mins by Glo-luminescence assay
In short: (§1)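 Compounds were serially diluted and incubated with enzyme for 10 min. HDAC-Glo I/II substrate/developer was then added, and luminescence read after 40 min at 23 °C. IC50 from four-parameter fits from two independent titrations, mean ± SD.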

Histone deacetylase 2 [2] = target: T1, Histone deacetylase 2; assay: Inhibition of recombinant human full-length HDAC2 incubated for 10 mins by Glo-luminescence assay; in short: as §1

T1 sequence (Q92769 whole entry): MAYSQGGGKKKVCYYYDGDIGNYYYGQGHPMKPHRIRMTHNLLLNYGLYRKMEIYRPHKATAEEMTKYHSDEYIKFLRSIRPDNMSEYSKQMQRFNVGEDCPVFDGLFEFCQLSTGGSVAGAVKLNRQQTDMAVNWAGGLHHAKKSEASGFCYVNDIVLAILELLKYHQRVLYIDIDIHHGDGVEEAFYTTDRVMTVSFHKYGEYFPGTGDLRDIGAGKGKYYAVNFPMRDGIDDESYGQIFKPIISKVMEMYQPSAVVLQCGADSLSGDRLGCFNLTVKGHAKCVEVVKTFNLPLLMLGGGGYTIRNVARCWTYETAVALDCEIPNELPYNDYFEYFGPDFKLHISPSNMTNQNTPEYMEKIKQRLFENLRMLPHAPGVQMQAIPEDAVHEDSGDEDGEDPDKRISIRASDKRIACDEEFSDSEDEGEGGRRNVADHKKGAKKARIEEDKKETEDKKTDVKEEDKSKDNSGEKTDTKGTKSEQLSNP

- IC50 (Histone deacetylase 2 [1]): 28 µM
- IC50 (Histone deacetylase 2 [2]): 140 µM
SMILES: O=C(O)CC(O)/C=C/CCSSCC/C=C/C(O)CC(=O)O (configuration not stated)
